Test results published in ChEMBL document CHEMBL3751731, “Ferulic acid-carbazole hybrid compounds: Combination of cholinesterase inhibition, antioxidant and neuroprotection as multifunctional anti-Alzheimer agents” (Bioorg Med Chem, 2016).
Activity calls are given as the source filed them. The calls are words filed in the database; no cut-off is given here.

Key:
[1] = Antioxidant activity assessed as galvinoxyl radical scavenging activity at 1 uM after 19 hrs by UV spectrophotometric analysis; type: physicochemical
How it was run: (§1)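 Galvinoxyl radical at 2 µM in ethanol, with compounds in ethanol at 1, 2, 10, 50 or 100 µM. Mixture lines used an equimolar (1:1) blend with ferulic acid. A428 was recorded before addition and after 19 h once stable. Percent radical scavenged = (1 − Abst/Abs0) × 100.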

[2] = Antioxidant activity assessed as galvinoxyl radical scavenging activity at 50 uM after 19 hrs by UV spectrophotometric analysis; type: physicochemical; how it was run: as §1
[3] = Antioxidant activity assessed as galvinoxyl radical scavenging activity at 2 uM after 19 hrs by UV spectrophotometric analysis; type: physicochemical; how it was run: as §1
[4] = Antioxidant activity assessed as DPPH radical scavenging activity at 100 uM after 4 hrs by UV spectrophotometric analysis; type: physicochemical
How it was run: (§2)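 DPPH radical at 0.1 mM in ethanol. Test compounds were in ethanol at 1–100 µM (1, 2, 10, 50, 100). Mixture lines used an equimolar (1:1) blend with ferulic acid. Absorbance was read at 517 nm before addition (Abs0) and after 4 h once stable (Abst). Scavenging % = (1 − Abst/Abs0) × 100.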

[5] = Antioxidant activity assessed as DPPH radical scavenging activity at 1 uM after 4 hrs by UV spectrophotometric analysis; type: physicochemical; how it was run: as §2
[6] = Antioxidant activity assessed as galvinoxyl radical scavenging activity at 100 uM after 19 hrs by UV spectrophotometric analysis; type: physicochemical; how it was run: as §1
[7] = Antioxidant activity assessed as galvinoxyl radical scavenging activity at 10 uM after 19 hrs by UV spectrophotometric analysis; type: physicochemical; how it was run: as §1
[8] = Antioxidant activity assessed as DPPH radical scavenging activity at 10 uM after 4 hrs by UV spectrophotometric analysis; type: physicochemical; how it was run: as §2
[9] = Antioxidant activity assessed as DPPH radical scavenging activity at 50 uM after 4 hrs by UV spectrophotometric analysis; type: physicochemical; how it was run: as §2
[10] = Antioxidant activity assessed as DPPH radical scavenging activity at 2 uM after 4 hrs by UV spectrophotometric analysis; type: physicochemical; how it was run: as §2
[11] = biological target: Cholinesterase (Equus caballus, UniProt P81908); assay: Inhibition of equine BChE using BTC as substrate preincubated for 5 mins followed by substrate addition measured after 2 mins by Ellman's assay
Sequence of Cholinesterase (Equus caballus, UniProt P81908) (P81908 whole entry): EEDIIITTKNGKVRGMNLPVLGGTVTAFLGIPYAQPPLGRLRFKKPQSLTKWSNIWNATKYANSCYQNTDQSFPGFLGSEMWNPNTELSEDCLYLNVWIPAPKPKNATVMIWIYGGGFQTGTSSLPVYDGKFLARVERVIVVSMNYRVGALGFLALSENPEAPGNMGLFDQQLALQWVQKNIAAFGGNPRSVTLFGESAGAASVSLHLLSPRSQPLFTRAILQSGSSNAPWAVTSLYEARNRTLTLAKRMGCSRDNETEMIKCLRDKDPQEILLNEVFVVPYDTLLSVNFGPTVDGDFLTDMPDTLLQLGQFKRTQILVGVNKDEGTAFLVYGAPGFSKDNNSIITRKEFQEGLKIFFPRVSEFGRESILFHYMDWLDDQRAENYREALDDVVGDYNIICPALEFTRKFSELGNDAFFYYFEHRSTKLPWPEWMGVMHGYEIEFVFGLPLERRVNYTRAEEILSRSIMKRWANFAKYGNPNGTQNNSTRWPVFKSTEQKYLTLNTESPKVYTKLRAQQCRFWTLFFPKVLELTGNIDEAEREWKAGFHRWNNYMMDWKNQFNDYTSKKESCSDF

[12] = biological target: Acetylcholinesterase (Electrophorus electricus, UniProt O42275); assay: Inhibition of electric eel AChE using ATC as substrate preincubated for 5 mins followed by substrate addition measured after 2 mins by Ellman's assay
Sequence of Acetylcholinesterase (Electrophorus electricus, UniProt O42275) (O42275 whole entry): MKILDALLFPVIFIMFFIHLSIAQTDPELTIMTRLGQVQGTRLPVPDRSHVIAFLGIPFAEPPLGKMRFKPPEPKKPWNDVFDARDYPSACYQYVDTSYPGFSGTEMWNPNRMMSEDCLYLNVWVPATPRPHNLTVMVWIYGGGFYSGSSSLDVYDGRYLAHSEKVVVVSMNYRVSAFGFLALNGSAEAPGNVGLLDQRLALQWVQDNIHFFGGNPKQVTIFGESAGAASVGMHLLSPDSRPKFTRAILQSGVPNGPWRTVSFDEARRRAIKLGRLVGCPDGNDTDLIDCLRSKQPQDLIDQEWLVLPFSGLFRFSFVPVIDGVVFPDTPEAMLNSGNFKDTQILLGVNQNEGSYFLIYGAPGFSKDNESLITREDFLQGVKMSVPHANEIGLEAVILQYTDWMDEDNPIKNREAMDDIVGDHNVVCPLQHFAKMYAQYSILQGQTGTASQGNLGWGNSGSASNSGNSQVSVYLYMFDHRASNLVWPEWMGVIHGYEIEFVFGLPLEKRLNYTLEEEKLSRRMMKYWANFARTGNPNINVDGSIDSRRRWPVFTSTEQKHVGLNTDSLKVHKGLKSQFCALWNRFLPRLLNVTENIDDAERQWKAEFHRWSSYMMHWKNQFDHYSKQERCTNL

[13] = biological target: Acetylcholinesterase (Homo sapiens, UniProt P22303); assay: Inhibition of human AChE using ATC as substrate preincubated for 5 mins followed by substrate addition measured after 2 mins by Ellman's assay
Sequence of Acetylcholinesterase (Homo sapiens, UniProt P22303) (P22303 whole entry): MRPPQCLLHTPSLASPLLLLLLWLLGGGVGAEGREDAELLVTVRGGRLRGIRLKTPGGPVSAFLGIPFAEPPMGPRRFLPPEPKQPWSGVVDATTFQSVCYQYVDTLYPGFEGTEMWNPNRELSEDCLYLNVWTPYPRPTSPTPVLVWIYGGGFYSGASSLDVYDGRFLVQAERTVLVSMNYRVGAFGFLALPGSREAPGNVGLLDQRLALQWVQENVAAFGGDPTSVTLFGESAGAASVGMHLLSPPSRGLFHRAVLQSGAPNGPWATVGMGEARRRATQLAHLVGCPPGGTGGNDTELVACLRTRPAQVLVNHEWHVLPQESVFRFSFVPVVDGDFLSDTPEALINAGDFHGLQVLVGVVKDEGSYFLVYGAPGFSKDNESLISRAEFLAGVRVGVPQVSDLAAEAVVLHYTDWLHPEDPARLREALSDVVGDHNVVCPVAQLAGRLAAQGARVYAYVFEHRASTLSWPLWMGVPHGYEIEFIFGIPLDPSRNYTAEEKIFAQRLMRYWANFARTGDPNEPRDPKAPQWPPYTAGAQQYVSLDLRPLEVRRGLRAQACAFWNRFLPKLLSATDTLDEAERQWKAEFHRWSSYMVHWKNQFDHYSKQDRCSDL
How it was run: (§3)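 Ellman's method with DTNB chromogen, acetylthiocholine (AChE) or butyrylthiocholine (BChE) iodide substrate, in potassium phosphate buffer pH 8.0 (KOH-adjusted). Compounds were diluted from ethanol stocks, with a top final concentration of 10^-4 M. At least five concentrations (normally 10^-4–10^-9 M) were run, each in triplicate, read at 412 nm at 25 °C. IC50 values are from inhibition curves, as means of at least three determinations.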

[14] = biological target: Cholinesterase (Homo sapiens, UniProt P06276); assay: Inhibition of human BChE using BTC as substrate preincubated for 5 mins followed by substrate addition measured after 2 mins by Ellman's assay; how it was run: as §3
Sequence of Cholinesterase (Homo sapiens, UniProt P06276) (P06276 whole entry): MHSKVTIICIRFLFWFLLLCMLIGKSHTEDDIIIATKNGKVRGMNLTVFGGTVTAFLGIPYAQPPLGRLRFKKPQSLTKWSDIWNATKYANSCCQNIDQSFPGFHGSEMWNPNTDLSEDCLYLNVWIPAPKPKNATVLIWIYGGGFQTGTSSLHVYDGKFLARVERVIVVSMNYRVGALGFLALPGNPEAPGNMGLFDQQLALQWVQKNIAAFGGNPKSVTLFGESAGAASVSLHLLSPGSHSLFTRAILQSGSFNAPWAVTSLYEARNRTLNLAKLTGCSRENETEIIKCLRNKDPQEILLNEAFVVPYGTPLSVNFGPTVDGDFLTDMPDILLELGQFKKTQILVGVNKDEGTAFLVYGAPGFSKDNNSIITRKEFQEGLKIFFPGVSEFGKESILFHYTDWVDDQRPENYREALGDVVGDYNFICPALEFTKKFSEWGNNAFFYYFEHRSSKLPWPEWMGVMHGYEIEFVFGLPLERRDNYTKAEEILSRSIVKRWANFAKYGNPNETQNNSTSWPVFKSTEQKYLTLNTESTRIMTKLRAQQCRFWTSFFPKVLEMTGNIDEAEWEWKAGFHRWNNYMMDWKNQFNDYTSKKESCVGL

[15] = tested on: PC-12; assay: Neuroprotective effect in rat PC12 cells assessed as alleviation of H2O2 -induced toxicity after 24 hrs by MTT assay; type: functional, cell-based
How it was run: (§4)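 PC12 cells (F-12, 10% FBS, 37 °C, 5% CO₂; 2000 cells/well, 24 h pre-culture) were co-treated with compound (0.1, 1, 10, 50; DMSO <0.5%) and H₂O₂ for 24 h. The mixture line used a 1:1 molar blend with ferulic acid. MTT for 4 h, formazan dissolved in DMSO, A540, blank-subtracted. Viability is % of control; three independent trials, mean ± SEM.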

[16] = Cytotoxicity against rat PC12 cells at 0.1 to 50 uM incubated for 24 hrs by MTT assay; type: cell-based; conditions: pc-12, 24 h
How it was run: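 PC12 cells were grown in F-12 with 10% FBS and penicillin/streptomycin at 37 °C, 5% CO₂, seeded at 2000 cells/well and grown 24 h. Compounds were added from DMSO (final <0.5%) for 24 h. MTT (5 mg/mL) was added for 4 h, formazan dissolved in DMSO and A540 read after cell-free blank subtraction. Viability is % of control; three independent trials, mean ± SEM.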

[17] = tested on: PC-12; assay: Neuroprotective effect in rat PC12 cells assessed as alleviation of amyloid beta42-induced toxicity after 24 hrs by MTT assay; type: functional, cell-based
How it was run: (§5)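 Aβ42 was dissolved in hexafluoroisopropanol, dried to a film, taken up in F-12 and held at 4 °C for 24 h. PC12 cells (2000/well, 24 h pre-culture) were co-treated with this Aβ42 and compound (0.1–50; DMSO <0.5%) for 24 h. The mixture line used a 1:1 blend with ferulic acid. MTT for 4 h, A540; % of control, three independent trials, mean ± SEM.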

[18] = tested on: PC-12; assay: Neuroprotective effect in rat PC12 cells assessed as alleviation of H2O2-induced toxicity at 1:1 compound to ferulic acid molar ratio after 24 hrs by MTT assay; type: functional, cell-based; how it was run: as §4
[19] = Antioxidant activity assessed as DPPH radical scavenging activity at 100 uM after 4 hrs by UV spectrophotometric analysis in presence of ferulic acid; type: physicochemical; how it was run: as §2
[20] = Antioxidant activity assessed as DPPH radical scavenging activity at 1 uM after 4 hrs by UV spectrophotometric analysis in presence of ferulic acid; type: physicochemical; how it was run: as §2
[21] = Antioxidant activity assessed as DPPH radical scavenging activity at 2 uM after 4 hrs by UV spectrophotometric analysis in presence of ferulic acid; type: physicochemical; how it was run: as §2
[22] = Antioxidant activity assessed as galvinoxyl radical scavenging activity at 10 uM after 19 hrs in presence of ferulic acid by UV spectrophotometric analysis; type: physicochemical; how it was run: as §1
[23] = Antioxidant activity assessed as DPPH radical scavenging activity at 10 uM after 4 hrs by UV spectrophotometric analysis in presence of ferulic acid; type: physicochemical; how it was run: as §2
[24] = Antioxidant activity assessed as DPPH radical scavenging activity at 50 uM after 4 hrs by UV spectrophotometric analysis in presence of ferulic acid; type: physicochemical; how it was run: as §2
[25] = Antioxidant activity assessed as galvinoxyl radical scavenging activity at 2 uM after 19 hrs in presence of ferulic acid by UV spectrophotometric analysis; type: physicochemical; how it was run: as §1
[26] = Antioxidant activity assessed as galvinoxyl radical scavenging activity at 100 uM after 19 hrs in presence of ferulic acid by UV spectrophotometric analysis; type: physicochemical; how it was run: as §1
[27] = Antioxidant activity assessed as galvinoxyl radical scavenging activity at 50 uM after 19 hrs in presence of ferulic acid by UV spectrophotometric analysis; type: physicochemical; how it was run: as §1
[28] = tested on: PC-12; assay: Neuroprotective effect in rat PC12 cells assessed as alleviation of amyloid beta 42-induced toxicity at 1:1 compound to ferulic acid molar ratio after 24 hrs by MTT assay; type: functional, cell-based; how it was run: as §5
[29] = Antioxidant activity assessed as galvinoxyl radical scavenging activity at 1 uM after 19 hrs in presence of ferulic acid by UV spectrophotometric analysis; type: physicochemical; how it was run: as §1

| Compound | Activity [1] [%] | Activity [2] [%] | Activity [3] [%] | Activity [4] [%] | Activity [5] [%] | Activity [6] [%] | Activity [7] [%] | Activity [8] [%] | Activity [9] [%] | Activity [10] [%] | IC50 [11] [µM] | IC50 [12] [µM] | further results |
| --- | --- | --- | --- | --- | --- | --- | --- | --- | --- | --- | --- | --- | --- |
| COc1cc(/C=C/C(=O)O)ccc1O [FERULATE] | 6.6 | 52.2 | 15.8 | 92.2 | 30.3 | 79 | 33.7 | 63.1 | 72 | 44.4 |  |  |  |
| CCN(Cc1cccc2[nH]c3cc(OC)ccc3c12)C(=O)/C=C/c1ccc(O)c(OC)c1 | 11.1 | 78.2 | 29.2 | 94.9 | 33.1 | 91.9 | 40.3 | 71.3 | 86.4 | 59.2 | 19.8 | 61.6 |  |
| COc1cc(/C=C/C(=O)N(Cc2cccc3[nH]c4ccccc4c23)C(C)C)ccc1O | 24.1 | 87.5 | 55.2 | 90.9 | 44.1 | 90.8 | 68 | 68.9 | 84.5 | 56.2 | 12.7 | 11.1 | IC50 [13]: 22 µM; IC50 [14]: 9 µM |
| COc1cc(/C=C/C(=O)N(Cc2ccccc2)Cc2cccc3[nH]c4ccccc4c23)ccc1O |  |  |  |  |  |  |  |  |  |  |  | > 100 |  |
| CCN(Cc1cccc2[nH]c3cc(Cl)ccc3c12)C(=O)/C=C/c1ccc(O)c(OC)c1 | 8.3 | 57 | 22.4 | 91.9 | 41.8 | 83.2 | 38.1 | 66 | 77.3 | 49.1 | 3.1 | 1.9 | Activity [15]: Dose-dependent effect; IC50 [13]: 6.9 µM; Activity [16]: Non-toxic; Activity [17]: Dose-dependent effect; IC50 [14]: 2.8 µM |
| COc1ccc2c(c1)[nH]c1cccc(CN(C(=O)/C=C/c3ccc(O)c(OC)c3)C3CCCC3)c12 | 14.8 | 66.8 | 24 | 90.4 | 34.8 | 87.4 | 37.4 | 67.4 | 86.8 | 54 | 25.9 | 88.2 |  |
| COc1ccc2c(c1)[nH]c1cccc(CN(C(=O)/C=C/c3ccc(O)c(OC)c3)C(C)C)c12 | 1.1 | 51.7 | 8 | 98 | 45.1 | 87.2 | 23.4 | 68.2 | 72.9 | 55 | 13.9 | 58.2 |  |
| COc1ccc2c(c1)[nH]c1cccc(CN(C(=O)/C=C/c3ccc(O)c(OC)c3)C3CCCCC3)c12 | 25.6 | 72 | 40.9 | 88.6 | 38.6 | 88.6 | 50.9 | 50.9 | 82 | 47.9 | 20.5 | > 100 |  |
| CCNCc1cccc2[nH]c3cc(Cl)ccc3c12 |  |  |  |  |  |  |  |  |  |  | 1.9 | 2.1 | Activity [18]: Active; Activity [19]: 93.2%; Activity [20]: 31.6%; Activity [21]: 44.7%; Activity [22]: 30.1%; Activity [23]: 60.1%; Activity [24]: 71.4%; Activity [25]: 14.7%; IC50 [13]: 5.1 µM; Activity [26]: 83.2%; Activity [27]: 51.4%; Activity [28]: inactive; Activity [29]: 11%; IC50 [14]: 7.9 µM |
| COc1cc(/C=C/C(=O)N(Cc2cccc3[nH]c4ccccc4c23)C2CCCCC2)ccc1O | 3.3 | 42 | 12.4 | 89.2 | 30.3 | 87.2 | 23.1 | 63.1 | 72 | 52.4 | 22 | > 100 |  |
| COc1cc(/C=C/C(=O)N(Cc2cccc3[nH]c4ccccc4c23)C2CCCC2)ccc1O | 25.9 | 85.7 | 54.5 | 90.3 | 25.9 | 90.3 | 66.6 | 66.6 | 85.7 | 54.5 | 31.6 | > 100 |  |
| CC(C)NCc1cccc2[nH]c3ccccc3c12 |  |  |  |  |  |  |  |  |  |  | 8.9 | 21.6 | IC50 [13]: 18 µM; IC50 [14]: 8.1 µM |
| COc1ccc2c(c1)[nH]c1cccc(CN(Cc3ccccc3)C(=O)/C=C/c3ccc(O)c(OC)c3)c12 |  |  |  |  |  |  |  |  |  |  |  | > 100 |  |
| CCN(Cc1cccc2[nH]c3ccccc3c12)C(=O)/C=C/c1ccc(O)c(OC)c1 | 24.7 | 82.8 | 40.1 | 86.3 | 24.7 | 86.3 | 55 | 55 | 82.8 | 40.1 | 13.8 | 18 |  |
